ChEMBL document CHEMBL1629572 (Antimicrob Agents Chemother, 2009)
pIC50: −log10 of the molar value.

Assays:
Neuraminidase [1] = target: T1, Neuraminidase (Influenza A virus, UniProt B4URF0); assay: Inhibition of Influenza A virus (A/Aichi/193/2004(H1N1)) neuraminidase after 30 mins by fluorescence analysis
Neuraminidase [2] = target: T1, Neuraminidase; assay: Inhibition of Influenza A virus (A/Yamagata/32/1989(H1N1)) neuraminidase after 30 mins by fluorescence analysis
[3] = Inhibition of Influenza B virus (B/Tokushima/1/2005(Yamagata)) neuraminidase after 30 mins by fluorescence analysis
Summary of the method: (§1)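 Virus NA source was mixed with compound in 32.5 mM MES-NaOH pH 6.5 with 4 mM CaCl2 and preincubated 10 min at room temperature. Reaction ran 30 min at room temperature with 100 μM (final) 4-MU-NANA. Fluorescence was read at ex 360/em 460 nm, in triplicate. IC50 came from linear regression of residual activity against log concentration, using concentrations giving 10–90% residual activity.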

Influenza A virus = assay: Antiviral activity against Influenza A virus (A/Puerto Rico/8/1934(H1N1)) infected in mouse infection model at 0.3 umol/kg, itn administered 4 hrs pre-infection and at 4 hrs and 17 hrs post-infection up to 20 days; format: functional, organism-based
Summary of the method: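 BALB/c females, 5–6 weeks old, were anaesthetised and infected intranasally with 1,500 PFU/mouse A/PR/8/34 in PBS with 0.42% BSA. Three intranasal doses of 0.3 μmol/kg in saline (50 μl) were given at 4 h pre-infection and at 4 h and 17 h post-infection. Survival was read daily for 20 days, 10–12 mice per group.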

[4] = Inhibition of Influenza B virus (B/Sapporo/29/2005(Yamagata)) neuraminidase after 30 mins by fluorescence analysis; summary of the method: as §1
Neuraminidase [5] = target: T1, Neuraminidase; assay: Inhibition of Influenza A virus (A/Saitama/78/2003(H1N1)) neuraminidase after 30 mins by fluorescence analysis
[6] = Inhibition of Influenza B virus (B/Yamagata/15/2002(Victoria)) neuraminidase after 30 mins by fluorescence analysis; summary of the method: as §1
[7] = Inhibition of Influenza B virus (B/Shanghai/361/2002(Yamagata)) neuraminidase after 30 mins by fluorescence analysis; summary of the method: as §1
[8] = Inhibition of Influenza B virus (B/Saitama/01/2005(Yamagata)) neuraminidase after 30 mins by fluorescence analysis; summary of the method: as §1
Neuraminidase [9] = target: T1, Neuraminidase; assay: Inhibition of Influenza A virus (A/Saitama/80/2003(H3N2)) neuraminidase after 30 mins by fluorescence analysis
Neuraminidase [10] = target: T1, Neuraminidase; assay: Inhibition of Influenza A virus (A/duck/Memphis/546/1974(H11N9)) neuraminidase after 30 mins by fluorescence analysis
Neuraminidase [11] = target: T1, Neuraminidase; assay: Inhibition of Influenza A virus (A/Okinawa/42/2004(H1N1)) neuraminidase after 30 mins by fluorescence analysis
[12] = Inhibition of Influenza B virus (B/Yamagata/145/2003(Victoria)) neuraminidase after 30 mins by fluorescence analysis; summary of the method: as §1
Neuraminidase [13] = target: T1, Neuraminidase; assay: Inhibition of Influenza A virus (A/Osaka/56/2004(H3N2)) neuraminidase after 30 mins by fluorescence analysis
Neuraminidase [14] = target: T1, Neuraminidase; assay: Inhibition of Influenza A virus (A/Yamagata/57/2002(H1N1)) neuraminidase after 30 mins by fluorescence analysis
Neuraminidase [15] = target: T1, Neuraminidase; assay: Inhibition of Influenza A virus (A/Puerto Rico/8/1934(H1N1)) neuraminidase after 30 mins by fluorescence analysis
[16] = Inhibition of Influenza B virus (B/Shiga/17/2002(Victoria)) neuraminidase after 30 mins by fluorescence analysis; summary of the method: as §1
Neuraminidase [17] = target: T1, Neuraminidase; assay: Inhibition of Influenza A virus (A/Kitakyushu/159/1993(H3N2)) neuraminidase after 30 mins by fluorescence analysis
Neuraminidase [18] = target: T1, Neuraminidase; assay: Inhibition of Influenza A virus (A/Hiroshima/52/2005(H3N2)) neuraminidase after 30 mins by fluorescence analysis
Neuraminidase [19] = target: T1, Neuraminidase; assay: Inhibition of Influenza A virus (A/duck/Alberta/60/1976(H12N5)) neuraminidase after 30 mins by fluorescence analysis
Neuraminidase [20] = target: T1, Neuraminidase; assay: Inhibition of Influenza A virus (A/duck/Hokkaido/84/2002(H5N3)) neuraminidase after 30 mins by fluorescence analysis
Neuraminidase [21] = target: T1, Neuraminidase; assay: Inhibition of Influenza A virus (A/New Caledonia/20/1999(H1N1)) neuraminidase after 30 mins by fluorescence analysis
[22] = Inhibition of Influenza B virus (B/Brisbane/32/2002(Victoria) neuraminidase after 30 mins by fluorescence analysis; summary of the method: as §1
[23] = Inhibition of Influenza B virus (B/Yamagata/87/2004(Yamagata)) neuraminidase after 30 mins by fluorescence analysis; summary of the method: as §1
[24] = Inhibition of Influenza B virus (B/Saitama/01/2006(Victoria)) neuraminidase after 30 mins by fluorescence analysis; summary of the method: as §1
Neuraminidase [25] = target: T1, Neuraminidase; assay: Inhibition of Influenza A virus (A/duck/Ukraine/1/1963(H3N8)) neuraminidase after 30 mins by fluorescence analysis
[26] = Inhibition of Influenza B virus (B/Aichi/3/2006(Victoria)) neuraminidase after 30 mins by fluorescence analysis; summary of the method: as §1
[27] = Inhibition of Influenza B virus (B/Yamagata/113/2005(Yamagata)) neuraminidase after 30 mins by fluorescence analysis; summary of the method: as §1
Neuraminidase [28] = target: T1, Neuraminidase; assay: Inhibition of Influenza A virus (A/Wyoming/03/2003(H3N2)) neuraminidase after 30 mins by fluorescence analysis
Neuraminidase [29] = target: T1, Neuraminidase; assay: Inhibition of Influenza A virus (A/New York/55/2004(H3N2)) neuraminidase after 30 mins by fluorescence analysis
Neuraminidase [30] = target: T1, Neuraminidase; assay: Inhibition of Influenza A virus (A/Shiga/1/2002(H1N1)) neuraminidase after 30 mins by fluorescence analysis
[31] = Inhibition of Influenza B virus (B/Shizuoka/58/2004(Yamagata)) neuraminidase after 30 mins by fluorescence analysis; summary of the method: as §1
Neuraminidase [32] = target: T1, Neuraminidase; assay: Inhibition of Influenza A virus (A/Wisconsin/67/2005(H3N2)) neuraminidase after 30 mins by fluorescence analysis
[33] = Inhibition of Influenza B virus (B/Tokushima/1/2003(Victoria)) neuraminidase after 30 mins by fluorescence analysis; summary of the method: as §1
Neuraminidase [34] = target: T1, Neuraminidase; assay: Inhibition of Influenza A virus (A/turkey/Ontario/6,118/1968(H8N4)) neuraminidase after 30 mins by fluorescence analysis
Neuraminidase [35] = target: T1, Neuraminidase; assay: Inhibition of Influenza A virus (A/Aichi/2/1968(H3N2)) neuraminidase after 30 mins by fluorescence analysis
[36] = Inhibition of Influenza B virus (B/Aichi/186/2005(Yamagata)) neuraminidase after 30 mins by fluorescence analysis; summary of the method: as §1
Neuraminidase [37] = target: T1, Neuraminidase; assay: Inhibition of Influenza A virus (A/Yamagata/3/2002(H1N1)) neuraminidase after 30 mins by fluorescence analysis
Neuraminidase [38] = target: T1, Neuraminidase; assay: Inhibition of Influenza A virus (A/Aichi/169/2005(H1N1)) neuraminidase after 30 mins by fluorescence analysis
Neuraminidase [39] = target: T1, Neuraminidase; assay: Inhibition of Influenza A virus (A/Saitama/07/2006(H3N2)) neuraminidase after 30 mins by fluorescence analysis
Neuraminidase [40] = target: T1, Neuraminidase; assay: Inhibition of Influenza A virus (A/California/07/2004(H3N2)) neuraminidase after 30 mins by fluorescence analysis
[41] = Inhibition of Influenza B virus (B/Mie/1/1993(Yamagata)) neuraminidase after 30 mins by fluorescence analysis; summary of the method: as §1

T1 sequence (B4URF0 whole entry): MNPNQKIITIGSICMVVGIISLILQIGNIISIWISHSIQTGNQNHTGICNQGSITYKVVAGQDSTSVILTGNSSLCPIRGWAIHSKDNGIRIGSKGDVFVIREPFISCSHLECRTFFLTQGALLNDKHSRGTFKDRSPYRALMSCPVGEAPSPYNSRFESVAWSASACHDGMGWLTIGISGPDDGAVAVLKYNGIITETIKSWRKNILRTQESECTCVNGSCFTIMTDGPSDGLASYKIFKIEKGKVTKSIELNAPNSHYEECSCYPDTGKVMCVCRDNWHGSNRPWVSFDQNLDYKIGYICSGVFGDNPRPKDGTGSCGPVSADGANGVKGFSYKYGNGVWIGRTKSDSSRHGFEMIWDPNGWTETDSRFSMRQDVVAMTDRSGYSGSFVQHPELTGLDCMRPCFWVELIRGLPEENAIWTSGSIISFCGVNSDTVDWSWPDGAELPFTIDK

CCCCCCCC(=O)OC[C@@H](O)[C@@H](OC)[C@@H]1OC(C(=O)O)=C[C@H](NC(=N)N)[C@H]1NC(C)=O [LANINAMIVIR OCTANOATE]
pIC50 (Neuraminidase [1]): 6.01
pIC50 (Neuraminidase [2]): 6.05
pIC50 [3]: 5.43
Activity (Influenza A virus): Non-toxic
pIC50 [4]: 5.44
pIC50 (Neuraminidase [5]): 6.03
pIC50 [6]: 5.16
pIC50 [7]: 5.18
pIC50 [8]: 5.44
pIC50 (Neuraminidase [9]): 7.41
pIC50 (Neuraminidase [10]): 6.45
pIC50 (Neuraminidase [11]): 6.20
pIC50 [12]: 4.80
pIC50 (Neuraminidase [13]): 6.89
pIC50 (Neuraminidase [14]): 5.93
pIC50 (Neuraminidase [15]): 6.03
pIC50 [16]: 5.11
pIC50 (Neuraminidase [17]): 6.66
pIC50 (Neuraminidase [18]): 7.16
pIC50 (Neuraminidase [19]): 5.94
pIC50 (Neuraminidase [20]): 6.34
pIC50 (Neuraminidase [21]): 6.18
pIC50 [22]: 5.00
pIC50 [23]: 5.11
pIC50 [24]: 4.34
pIC50 (Neuraminidase [25]): 5.98
pIC50 [26]: 4.86
pIC50 [27]: 5.46
pIC50 (Neuraminidase [28]): 6.94
pIC50 (Neuraminidase [29]): 6.87
pIC50 (Neuraminidase [30]): 6.13
pIC50 [31]: 5.12
pIC50 (Neuraminidase [32]): 6.73
pIC50 [33]: 4.86
pIC50 (Neuraminidase [34]): 6.38
pIC50 (Neuraminidase [35]): 6.79
pIC50 [36]: 5.45
pIC50 (Neuraminidase [37]): 6.15
pIC50 (Neuraminidase [38]): 6.18
pIC50 (Neuraminidase [39]): 7.20
pIC50 (Neuraminidase [40]): 6.87
pIC50 [41]: 5.16
